ChEMBL document CHEMBL1165949, “Dammaranes from Gynostemma pentaphyllum and synthesis of their derivatives as inhibitors of protein tyrosine phosphatase 1B” (Bioorg Med Chem, 2010)

Experiments:
[1] = target: T1, Tyrosine-protein phosphatase non-receptor type 1 (Homo sapiens, UniProt P18031); assay: Inhibition of PTP1B by pNPP hydrolase assay
T1 sequence (P18031 whole entry): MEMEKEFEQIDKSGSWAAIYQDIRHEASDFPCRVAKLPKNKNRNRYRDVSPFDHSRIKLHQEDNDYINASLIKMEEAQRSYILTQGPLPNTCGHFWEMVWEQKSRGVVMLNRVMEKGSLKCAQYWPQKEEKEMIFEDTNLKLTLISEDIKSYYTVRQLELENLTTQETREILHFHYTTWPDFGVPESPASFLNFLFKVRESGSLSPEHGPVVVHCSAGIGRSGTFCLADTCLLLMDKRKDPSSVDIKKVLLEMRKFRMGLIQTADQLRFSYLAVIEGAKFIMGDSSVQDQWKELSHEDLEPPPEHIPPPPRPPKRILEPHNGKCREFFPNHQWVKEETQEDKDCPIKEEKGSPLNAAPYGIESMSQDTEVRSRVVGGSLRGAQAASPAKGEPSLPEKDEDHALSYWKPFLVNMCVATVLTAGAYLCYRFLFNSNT
Method in brief: (§1)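 Enzyme activity (PTP1B or TCPTP) was measured by hydrolysis of p-nitrophenyl phosphate (pNPP), with {4-[4-(4-oxalylphenoxymethyl)-benzyloxy]-phenyl}-oxo-acetic acid as the reference inhibitor. IC50 was derived by regression analysis and reported as mean ± SD of three replications.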

[2] = target: T2, Tyrosine-protein phosphatase non-receptor type 2 (Homo sapiens, UniProt P17706); assay: Inhibition of TCPTP by pNPP hydrolase assay; method in brief: as §1
T2 sequence (P17706 whole entry): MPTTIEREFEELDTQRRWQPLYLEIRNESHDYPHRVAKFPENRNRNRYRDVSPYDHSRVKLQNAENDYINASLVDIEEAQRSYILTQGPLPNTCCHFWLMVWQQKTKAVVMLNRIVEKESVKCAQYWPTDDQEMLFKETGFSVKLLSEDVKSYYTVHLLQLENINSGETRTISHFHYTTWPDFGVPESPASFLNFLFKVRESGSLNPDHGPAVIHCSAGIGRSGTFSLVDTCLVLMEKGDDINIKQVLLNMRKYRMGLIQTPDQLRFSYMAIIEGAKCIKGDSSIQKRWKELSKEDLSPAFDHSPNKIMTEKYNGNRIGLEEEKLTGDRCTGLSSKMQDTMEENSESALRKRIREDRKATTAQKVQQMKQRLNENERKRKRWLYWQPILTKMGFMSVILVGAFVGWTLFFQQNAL

[3] = Selectivity ratio of IC50 for TCPTP to IC50 for PTP1B
[4] = target: T1, Tyrosine-protein phosphatase non-receptor type 1; assay: Inhibition of PTP1B; method in brief: as §1
[5] = target: T3, Tyrosine-protein phosphatase non-receptor type 1 (Homo sapiens) (UniProt P18031); assay: Inhibition of PTP1B at 20 uM by pNPP hydrolase assay
T3 sequence (whole entry): T1 sequence (P18031 whole entry)

Row | Structure (SMILES) | IC50 [1] | IC50 [2] | Ratio IC50 [3] | IC50 [4] | inhibition [5]
1 | CC(C)=C[C@@H]1C[C@](O)([C@H]2CC[C@@H]3[C@@H]2CC[C@H]2[C@@]3(C)CC[C@H]3C(C)(C)C(NCc4ccc([N+](=O)[O-])cc4)CC[C@]23C)C(=O)O1 (some centres undefined) | 6.58 µM |  |  |  | 
2 | CC(=O)O[C@H]1CC[C@]2(C)[C@H]3CC[C@H]4[C@@H](CC[C@@H]4[C@@]4(O)C[C@@H](C=C(C)C)OC4=O)[C@]3(C)CC[C@H]2C1(C)C | 12.7 µM |  |  |  | 
3 | COc1ccc(C(=O)O[C@H]2CC[C@]3(C)[C@H]4CC[C@H]5[C@@H](CC[C@@H]5[C@@]5(O)C[C@@H](C=C(C)C)OC5=O)[C@]4(C)CC[C@H]3C2(C)C)cc1 | 2.61 µM | 3.9 µM |  |  | 
4 | CC(C)=C[C@@H]1C[C@](O)([C@H]2CC[C@@H]3[C@@H]2CC[C@H]2[C@@]3(C)CC[C@H]3C(C)(C)[C@@H](OC(=O)c4ccc(C(=O)O)cc4)CC[C@]23C)C(=O)O1 | 0.27 µM | 0.97 µM |  |  | 
5 | CCCCC(=O)[C@H]1CC[C@]2(C)[C@H]3CC[C@H]4[C@@H](CC[C@@H]4[C@@]4(O)C[C@@H](C=C(C)C)OC4=O)[C@]3(C)CC[C@H]2C1(C)C | 4.14 µM | 11.8 µM |  |  | 
6 | CC(C)=C[C@@H]1C[C@](O)([C@H]2CC[C@@H]3[C@@H]2CC[C@H]2[C@@]3(C)CC[C@H]3C(C)(C)C(=O)CC[C@]23C)C(=O)O1 | 13.1 µM | 34.1 µM |  |  | 
7 | CCC(=O)[C@H]1CC[C@]2(C)[C@H]3CC[C@H]4[C@@H](CC[C@@H]4[C@@]4(O)C[C@@H](C=C(C)C)OC4=O)[C@]3(C)CC[C@H]2C1(C)C | 4.6 µM | 14.7 µM |  |  | 
8 | CC(C)=C[C@@H]1C[C@](O)([C@H]2CC[C@@H]3[C@@H]2CC[C@H]2[C@@]3(C)CC[C@H]3C(C)(C)[C@@H](OC(=O)c4ccccn4)CC[C@]23C)C(=O)O1 | 2.36 µM | 5.14 µM |  |  | 
9 | CC(C)=C[C@@H]1C[C@](O)([C@H]2CC[C@@H]3[C@@H]2CC[C@H]2[C@@]3(C)CC[C@H]3C(C)(C)C(NCc4cc(F)cc(F)c4)CC[C@]23C)C(=O)O1 (some centres undefined) | 11.6 µM |  |  |  | 
10 | CC(C)=C[C@@H]1C[C@](O)([C@H]2CC[C@@H]3[C@@H]2CC[C@H]2[C@@]3(C)CC[C@H]3C(C)(C)[C@@H](C(=O)c4ccccc4)CC[C@]23C)C(=O)O1 | 2.75 µM | 4.15 µM |  |  | 
11 | CC(C)=C[C@@H]1C[C@](O)([C@H]2CC[C@@H]3[C@@H]2CC[C@H]2[C@@]3(C)CC[C@H]3C(C)(C)[C@@H](O)CC[C@]23C)C(=O)O1 | 11.3 µM |  |  | 15.7 µM | 
12 | CC(C)=C[C@H]1C[C@@](O)([C@H]2CC[C@@H]3[C@@H]2CC[C@H]2[C@@]3(C)CC[C@H]3C(C)(C)[C@@H](O)CC[C@]23C)C(=O)O1 | 9.6 µM |  |  | 5.3 µM | 
13 | COc1ccc(CNC2CC[C@]3(C)[C@H]4CC[C@H]5[C@@H](CC[C@@H]5[C@@]5(O)C[C@@H](C=C(C)C)OC5=O)[C@]4(C)CC[C@H]3C2(C)C)cc1 (some centres undefined) |  |  |  |  | 24%

Now from value to compound:

Row | IC50 [1] | IC50 [2] | Ratio IC50 [3] | IC50 [4] | inhibition [5] | Structure (SMILES)
14 | 1.9 µM | 4.05 µM |  |  |  | COc1ccccc1C(=O)O[C@H]1CC[C@]2(C)[C@H]3CC[C@H]4[C@@H](CC[C@@H]4[C@@]4(O)C[C@@H](C=C(C)C)OC4=O)[C@]3(C)CC[C@H]2C1(C)C
15 | 0.5 µM | 1.22 µM |  |  |  | CC(C)=C[C@@H]1C[C@](O)([C@H]2CC[C@@H]3[C@@H]2CC[C@H]2[C@@]3(C)CC[C@H]3C(C)(C)[C@@H](OC(=O)c4ccc(C(=O)O)c([N+](=O)[O-])c4)CC[C@]23C)C(=O)O1
16 | 0.33 µM | 1.62 µM | 4.9 |  |  | CC(C)=C[C@@H]1C[C@](O)([C@H]2CC[C@@H]3[C@@H]2CC[C@H]2[C@@]3(C)CC[C@H]3C(C)(C)[C@@H](OC(=O)c4cccc(C(=O)O)c4)CC[C@]23C)C(=O)O1
17 | 1.96 µM | 3.38 µM |  |  |  | CC(C)=C[C@@H]1C[C@](O)([C@H]2CC[C@@H]3[C@@H]2CC[C@H]2[C@@]3(C)CC[C@H]3C(C)(C)[C@@H](OC(=O)c4ccccc4[N+](=O)[O-])CC[C@]23C)C(=O)O1
18 | 1.62 µM | 2.87 µM |  |  |  | CC(C)=C[C@@H]1C[C@](O)([C@H]2CC[C@@H]3[C@@H]2CC[C@H]2[C@@]3(C)CC[C@H]3C(C)(C)[C@@H](OC(=O)c4ccc([N+](=O)[O-])cc4[N+](=O)[O-])CC[C@]23C)C(=O)O1
19 | 1.42 µM | 5.1 µM |  |  |  | CC(C)=C[C@@H]1C[C@](O)([C@H]2CC[C@@H]3[C@@H]2CC[C@H]2[C@@]3(C)CC[C@H]3C(C)(C)[C@@H](OC(=O)c4ccc([N+](=O)[O-])cc4)CC[C@]23C)C(=O)O1
20 | 2.08 µM | 12 µM |  |  |  | COc1cccc(C(=O)O[C@H]2CC[C@]3(C)[C@H]4CC[C@H]5[C@@H](CC[C@@H]5[C@@]5(O)C[C@@H](C=C(C)C)OC5=O)[C@]4(C)CC[C@H]3C2(C)C)c1
21 | 1.7 µM | 2.26 µM |  |  |  | CC(C)=C[C@@H]1C[C@](O)([C@H]2CC[C@@H]3[C@@H]2CC[C@H]2[C@@]3(C)CC[C@H]3C(C)(C)[C@@H](OC(=O)c4cccc([N+](=O)[O-])c4)CC[C@]23C)C(=O)O1
